Mdm2 MdmX PPI: disrupts the human Mdm2-MdmX interaction; SaOS-2 split-luciferase Mdm2/MdmX complementation, luminescence; inhibition, % at 8 µM; 330,000 tested, 3% active; AID 485346;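 active = inhibition of at least 50% at 8 µM in the primary screen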
Target sequence (O15151 whole entry, looked up): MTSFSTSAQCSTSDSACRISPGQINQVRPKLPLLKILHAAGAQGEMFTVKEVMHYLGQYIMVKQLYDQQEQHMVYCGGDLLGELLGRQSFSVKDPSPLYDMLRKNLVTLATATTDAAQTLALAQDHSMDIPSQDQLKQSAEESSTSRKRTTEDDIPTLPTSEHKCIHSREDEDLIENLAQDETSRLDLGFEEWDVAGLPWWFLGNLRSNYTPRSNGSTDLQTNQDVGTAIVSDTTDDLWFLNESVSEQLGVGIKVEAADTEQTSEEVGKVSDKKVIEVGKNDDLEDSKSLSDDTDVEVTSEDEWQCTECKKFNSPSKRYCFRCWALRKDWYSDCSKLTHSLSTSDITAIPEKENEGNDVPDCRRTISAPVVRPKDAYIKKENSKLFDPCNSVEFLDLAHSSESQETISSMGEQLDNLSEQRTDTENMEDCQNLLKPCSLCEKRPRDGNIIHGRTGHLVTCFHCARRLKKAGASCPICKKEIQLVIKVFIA
Target sequence (Q00987 whole entry, looked up): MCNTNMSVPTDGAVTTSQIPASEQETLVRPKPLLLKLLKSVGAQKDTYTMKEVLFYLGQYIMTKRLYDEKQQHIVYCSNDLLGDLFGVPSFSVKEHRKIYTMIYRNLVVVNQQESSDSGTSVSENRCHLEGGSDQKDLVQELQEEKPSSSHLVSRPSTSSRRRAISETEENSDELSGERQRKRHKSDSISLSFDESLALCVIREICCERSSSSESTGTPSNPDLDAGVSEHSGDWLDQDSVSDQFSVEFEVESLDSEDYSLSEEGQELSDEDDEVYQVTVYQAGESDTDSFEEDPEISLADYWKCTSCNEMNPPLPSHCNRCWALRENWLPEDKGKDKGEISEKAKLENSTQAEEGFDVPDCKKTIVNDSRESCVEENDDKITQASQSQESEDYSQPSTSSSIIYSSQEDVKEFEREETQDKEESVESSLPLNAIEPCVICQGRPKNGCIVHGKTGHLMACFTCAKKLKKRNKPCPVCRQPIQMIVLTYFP
UPR XBP1 act: adaptive UPR (XBP1) activation. CHO-XBP1 luciferase reporter, IRE1-XBP1 UPR activation, luminescence; percent of tunicamycin response, DMSO as zero. activation, % at 20 µM. 330,000 tested, 0.33% active;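 active = versus positive control, 20 µM dose yields 30% or more activation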;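 note: 100% = tunicamycin at 10 µg/mL and 0% = DMSO only wells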
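Test system: CHO-XBP1 luciferase reporter cells | Buffer or medium: Serum-containing F12 medium, 10% FBS | Schedule: 6 h compound exposure at 37 °C, 5% CO2 | Detection: Steady-Glo luciferase glow luminescence, 10 min after reagent addition | Read-out basis: Activation, % of tunicamycin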
T cruzi inh: blocks replication of Trypanosoma cruzi; inhibition, % (test concentration not listed); T. cruzi beta-gal in NIH3T3, luminescence, 90 h; 300,000 tested, 1.4% active;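 active = mean inhibition across valid replicates above about 55%, limit read from the data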;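 note: signal also drops with host cell toxicity which is not excluded here; 0% = plate median of DMSO wells and 100% = zero luminescence signal; higher percent means less beta-gal luminescence so fewer parasites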
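Read-out: Parasite load inhibition, % | Test system: Mouse NIH/3T3 fibroblasts infected with β-gal-expressing T. cruzi Tulahuen C4 | Amount: 5,000 cells/well | Medium: DMEM, 2% fetal bovine serum | Signal: GalScreen β-gal luminescence, detergent lysis, 60 min | Timing: 3 h attach, ≥90 h co-culture | Also added: Tulahuen C4 trypomastigotes, 5000/well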
CSC inhib: blocks cancer stem cells | 300,000 tested, 1.1% active | AID 2717 | inhibition, % at 7.5 µM | cancer stem cell-like cells viability, luminescence; in the data active = inhibition above about 75%; tested in HMLE shEcad cells
CHOP UPR activ: apoptotic UPR (CHOP) activation; CHO-CHOP luciferase reporter, luminescence; percent of tunicamycin response over DMSO baseline; activation, % at 10 µM; AID 449763; 330,000 tested, 0.34% active;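 active = at 10 µM dose, activation of 40% or more, normalized to positive control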;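 note: 100% = tunicamycin at 10 µg/mL and 0% = DMSO alone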
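measured by = luciferase luminescence | assay system = CHO-CHOP cells, stable luciferase reporter of PERK-eIF2a-CHOP signalling | amount = 500 reporter cells seeded per well | timing = 6 h compound exposure at 37 °C after overnight seeding | controls = positive tunicamycin 10 µg/mL, negative DMSO alone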
Beta cell apopt: blocks beta cell apoptosis; INS-1E cytokine-induced death, ATP luminescence, 48 h; percent of positive-control rescue, neutral wells zero; protection from apoptosis, % (concentration not given with the values); 300,000 tested, 0.8% active; AID 435005;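 active = Every replicate reaches about 75%, or at least half do and their mean reaches it too, limit read from the data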;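 note: 0% = cytokine-treated negative control wells and 100% = positive control rescue; higher means more ATP so stronger rescue from cytokine killing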
XBP1 UPR conf: adaptive UPR (XBP1) activation, confirmed. CHO-XBP1 IRE1-XBP1 luciferase reporter, luminescence. AID 485299. shares compounds with UPR XBP1 act. activation, % at 20 µM. 1,000 tested, 63% active;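 active = reporter signal at least 30% of the positive control's activation in two or more of four replicate wells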;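 note: plate controls were DMSO negative control for no effect and tunicamycin 10 µg/mL positive control for full effect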
Mdm2 MdmX conf: human Mdm2/MdmX binding inhibition, confirmed. shares compounds with Mdm2 MdmX PPI. luminescent assay. inhibition, % at 8 µM. 10,000 tested, 55% active; in the data active = inhibition above about 40%
Full FLuc ctr: inhibits full-length luciferase, flagging false Mdm2/MdmX hits; shares compounds with Mdm2 MdmX PPI; SaOS-2 full-length luciferase counterscreen, luminescence; 6,200 tested, 77% active; inhibition, % at 8 µM;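 active = mean inhibition at 8 µM reaching about 37%, which flags the compound as non-specific, limit read from the data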;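 note: p53-null SaOS-2 cells with luciferase driven by a doxycycline-inducible promoter; compound on cells about two nights before reading with doxycycline added after day one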
An asterisk follows results filed as active; / = no result shown. An excerpt weighted towards active compounds, which were near 5% of everything screened.

SMILES | Mdm2 MdmX PPI | UPR XBP1 act | T cruzi inh | CSC inhib | CHOP UPR activ | Beta cell apopt | XBP1 UPR conf | Mdm2 MdmX conf | others
Cc1ccc(-n2nnnc2SCC(=O)Nc2ccc3c(c2)OCCO3)cc1C | 5.6 | 0.3 | -6.7 | -8.7 | -0.6 | 2.5 | / | /
Cc1ccc(-c2nc3cnccn3c2Nc2ccc3c(c2)OCO3)cc1 | 6.0 | 0.0 | -8.0 | 6.9 | 1.5 | -6.1 | / | /
COc1ccc(NC(C)=O)cc1NC(=O)CSc1nc2ncccc2[nH]1 | -9.7 | -1.2 | 3.8 | -14.3 | 0.1 | 0.7 | / | /
CCc1cc2c(nc1CC)CCN(CC/C(C)=N/O[C@@H](C)c1cc(-c3c(C)cc(C)cc3C)no1)C2 | 17.2 | -3.1 | 45.4 | 30.1 | 1.3 | 47.0 | / | /
O=C(NC1CCCCC1)c1cccc2c1C(=O)c1ccc(-c3ccc(OC(F)(F)F)cc3)cc1S2(=O)=O | 71.4* | 74.9* | / | / | 27.9 | 40.2 | 66.7* | 28.9 | Full FLuc ctr=79.0*
Cc1ccc(N(C)S(=O)(=O)c2cccc(C(=O)N(C)Cc3cnn(-c4ccccc4)c3)c2)cc1 | 66.4* | -4.5 | / | / | -1.6 | / | / | 47.2* | Full FLuc ctr=96.4*
CC(NCC(O)COCCC12CC3CC(CC(C3)C1)C2)c1ccccc1 (stereo not drawn) | 100.4* | 50.5* | 59.8* | 105.2* | 0.5 | 88.5* | 50.6* | 98.8* | Full FLuc ctr=36.9*
COCCN1CC(C(=O)NCCc2nc(C)c(C)s2)CCC1=O (stereo not drawn) | 1.2 | -5.1 | -23.2 | -5.6 | -1.0 | 6.9 | / | /
O=C(Nc1nc(-c2ccccc2)cs1)c1ccc2c(c1)S(=O)(=O)c1ccccc1C2=O | 73.9* | -0.3 | -10.8 | 33.9 | 1.1 | 4.1 | / | 3.9
O=[N+]([O-])c1ccc(S(=O)(=O)N2CCC3(CC2)OCCN3S(=O)(=O)c2cccs2)cc1 | 28.8 | -1.0 | 54.1 | -4.3 | -1.5 | -1.5 | / | /
Cc1ccc(N(C)S(=O)(=O)c2cccc(C(=O)NCC(c3ccco3)N3CCCC3)c2)cc1 (stereo not drawn) | -0.1 | -1.3 | / | / | -1.3 | -5.1 | / | /
O=c1cc(CN2CCN(c3ccc(F)cc3)CC2)c2cc3c(cc2o1)CCCC3 | 67.7* | 99.6* | -5.1 | -17.6 | 34.8 | 15.5 | 96.0* | 0.7
Cc1cccc(NC(=O)c2nc[nH]c2C(=O)N[C@@H](CCCCNC(=O)OC(C)(C)C)C(=O)OC(C)(C)C)c1 | 61.3* | 2.0 | 62.0* | / | 2.1 | 13.2 | / | 23.6
C/C(=N/NC(=O)c1ccc(C)s1)c1cccc(NC(=O)COc2ccc(Cl)cc2C)c1 | 88.8* | 56.1* | 3.1 | 3.9 | 14.2 | -1.9 | 55.6* | -0.3
CCC(C)(O)c1[nH]c2ccc(C(F)(F)F)cc2c1C (stereo not drawn) | 20.1 | 1.1 | -6.6 | 6.7 | -0.6 | -3.3 | / | /
Cc1nc(Nc2nc(-c3ccccc3)cc(=O)[nH]2)nc2ccccc12 | 68.2* | 84.1* | 24.1 | / | 3.1 | 3.1 | 131.7* | 45.0* | Full FLuc ctr=70.3*
CC(C)c1nc(NCCO)c(C#N)c2c1CCCC2 | 52.8* | -0.7 | 22.2 | -7.7 | -0.7 | -9.0 | / | 57.0* | Full FLuc ctr=35.0
O=C(NCCC1=CCCCC1)C1CC(=O)N(Cc2ccccc2)C1 (stereo not drawn) | 19.7 | -4.5 | -7.5 | -10.6 | 1.8 | 0.4 | / | /
CC(=O)Nc1ccc(NC(=O)CSc2nnnn2-c2ccc(F)cc2)cc1 | -25.8 | 1.9 | 16.7 | 3.5 | 0.2 | -1.4 | / | /
O=C(Nc1ccccc1F)c1cc(S(=O)(=O)N2CCOCC2)cs1 | 29.0 | -2.2 | -9.1 | -12.3 | 0.4 | -2.7 | / | /
